Several values for one entry are separate records, joined by “and”; a condition that tells them apart may be missing. Identical values can stand only once. Activity calls are given as the source filed them. No cut-off for these calls is given here.
How the values were obtained:
Rattus norvegicus [1] = species on record: Rattus norvegicus; assay: Percent change in body weight DMBA-induced hormone-dependent mammary carcinoma tumors in rats at 4.5 mg for 7 days; type: functional
Rattus norvegicus [2] = species on record: Rattus norvegicus; assay: Partial remission of DMBA-induced hormone-dependent mammary carcinoma tumors in ovariectomised rats; type: functional
Summary of the method: (§1)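 DMBA-induced, hormone-dependent mammary adenocarcinoma in SD rats, with ovariectomy as the treatment. Rats bearing at least one tumor >140 mm² were placed in groups of ten. Tumors were counted at the start and as new tumors. Responses were scored as complete remission, partial remission (≥50% size reduction), no change or progression, with % change in tumor area and body weight.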

Rattus norvegicus [3] = species on record: Rattus norvegicus; assay: Partial remission of DMBA-induced hormone-dependent mammary carcinoma tumors in rats at 2.25 mg; type: functional
Summary of the method: (§2)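 DMBA-induced, hormone-dependent mammary adenocarcinoma in SD rats. Rats bearing at least one tumor >140 mm² were placed in groups of ten. Compound was given sc as a single dose (mg/kg) daily Monday–Thursday and a double dose on Friday. Tumors were counted at the start and as new tumors; responses were scored as complete remission (not palpable), partial remission (≥50% reduction), no change or progression. Tumor area and body weight were recorded as % change.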

Rattus norvegicus [4] = species on record: Rattus norvegicus; assay: Percent unchanged tumor size of DMBA-induced hormone-dependent mammary carcinoma tumors in rats at 9 mg; type: functional
Rattus norvegicus [5] = species on record: Rattus norvegicus; assay: Progression of DMBA-induced hormone-dependent mammary carcinoma tumors in rats at 2.25 mg; type: functional
Rattus norvegicus [6] = species on record: Rattus norvegicus; assay: Progression of DMBA-induced hormone-dependent mammary carcinoma tumors in ovariectomised rats; type: functional; summary of the method: as §1
MCF7 [7] = assay: Inhibition of estrogen receptor positive MCF-7 cell proliferation as percent treated/control cell number after 10 days at 10e-6 M; type: functional, Homo sapiens
Summary of the method: (§3)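 MCF-7 cells were grown in McCoy's 5a medium with fetal bovine serum stripped by DCC (0.5 h, 45 °C). Compounds were dissolved in ethanol (final ≤0.5%) and diluted in complete medium. Cells were seeded at 5×10^4 cells/plate. On day 10, three replicate plates per group were counted by Coulter counter, three counts per plate. Percent T/C = test/control. In a retest, compounds were given at 10^-7 M with 17β-estradiol at 10^-7 or 10^-8 M.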

MCF7 [8] = assay: Inhibition of estrogen receptor positive MCF-7 cell proliferation as percent treated/control cell number after 10 days at 10e-7 M; type: functional, Homo sapiens; summary of the method: as §3
MCF7 [9] = assay: Inhibition of estrogen receptor positive MCF-7 cell proliferation as percent treated/control cell number after 10 days at 10e-7 M with 10e-7 M 17-beta-estradiol; type: functional, Homo sapiens; summary of the method: as §3
MCF7 [10] = assay: Inhibition of estrogen receptor positive MCF-7 cell proliferation as percent treated/control cell number after 10 days at 10e-8 M; type: functional, Homo sapiens; summary of the method: as §3
MCF7 [11] = assay: Inhibition of estrogen receptor positive MCF-7 cell proliferation as cell number after 10 days at 10e-8 M; type: functional, Homo sapiens; summary of the method: as §3
MCF7 [12] = assay: Inhibition of estrogen receptor positive MCF-7 cell proliferation as cell number after 10 days at 10e-9 M; type: functional, Homo sapiens; summary of the method: as §3
MCF7 [13] = assay: Inhibition of estrogen receptor positive MCF-7 cell proliferation as percent treated/control cell number after 10 days at 10e-9 M; type: functional, Homo sapiens; summary of the method: as §3
MCF7 [14] = assay: Inhibition of estrogen receptor positive MCF-7 cell proliferation as cell number after 10 days at 10e-6 M; type: functional, Homo sapiens; summary of the method: as §3
MCF7 [15] = assay: Inhibition of estrogen receptor positive MCF-7 cell proliferation as cell number after 10 days at 10e-7 M and 10e-8 M 17-beta-estradiol; type: functional, Homo sapiens; summary of the method: as §3
MCF7 [16] = assay: Inhibition of estrogen receptor positive MCF-7 cell proliferation as cell number after 10 days at 10e-7 M and 10e-7 M 17-beta-estradiol; type: functional, Homo sapiens; summary of the method: as §3
MCF7 [17] = assay: (§4) Inhibition of estrogen receptor positive MCF-7 cell proliferation as cell number after 10 days at 10e-7 M; type: functional, Homo sapiens; summary of the method: as §3
MCF7 [18] = assay: as §4; type: functional, Homo sapiens; summary of the method: as §3; remark: listed apart in the source
Mus musculus [19] = species on record: Mus musculus; assay: Vaginal cornification test in mice at 0 ug; predominant cellular component leucocytes (diestrus); type: functional, organism-based
Summary of the method: (§5)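 Female NMRI mice (~15 g) were ovariectomized; castration was confirmed at 10 days by leucocyte smears. Mice were primed with estradiol 3-benzoate 0.2 μg, and only responders showing estrus were kept. Groups of three received sc test compound in 0.1 mL olive oil daily for 3 days. Saline vaginal smears were taken 6, 24, 30, 48 and 54 h after the last dose and scored by Allen-Doisy.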

[20] = target: T1, Estrogen receptor (Mus musculus) (UniProt O08537+P19785); assay: Antiestrogenic activity in uterotrophic test in mice at 500 ug; type: functional
Summary of the method: (§6)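 Immature female NMRI mice, 20 days old (14.5 ± 1.2 g), randomly grouped 10 per group. Each received a daily sc injection for 3 days of 0.1 mL olive oil solution containing test compound, together with estrone to stimulate uterine growth. Uteri were removed 24 h after the last injection and weighed. Results are reported as % inhibition of the estrone-stimulated uterine weight gain, mean ± SD.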

[21] = target: T1, Estrogen receptor (Mus musculus); assay: Estrogenic activity in uterotrophic test in mice at 300 ug; type: functional
Summary of the method: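 Immature (20-day-old) female NMRI mice, 14.5 ± 1.2 g, randomized into groups of 10. Given the test compound sc daily for 3 days in 0.1 mL olive oil. Uteri removed 24 h after the last injection; uterine weight taken as the read-out, means ± SD. Dose in μg.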

Rattus norvegicus [22] = species on record: Rattus norvegicus; assay: Percent change in body weight DMBA-induced hormone-dependent mammary carcinoma tumors in ovariectomised rats after 7 days; type: functional; summary of the method: as §1
[23] = target: T1, Estrogen receptor (Mus musculus); assay: Inhibitory activity in mouse uterine weight test at 5 ug; type: functional
Summary of the method: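 Antiuterotrophic (Dorfman) assay in immature 20-day-old female NMRI mice, groups of 10. Uterine growth was stimulated with estrone (0.1 μg) and the test compound was given alongside it, sc daily for 3 days in 0.1 mL olive oil. Uteri were taken 24 h after the last dose. Uterine weight is reported as means ± SD and inhibition as % of the estrone-stimulated response.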

MCF7 [24] = assay: Inhibition of estrogen receptor positive MCF-7 cell proliferation as percent treated/control cell number after 10 days at 10e-7 M and 10e-8 M 17-beta-estradiol; type: functional, Homo sapiens; summary of the method: as §3
[25] = tested on: Estrogen receptor (Bos taurus); assay: Displacement of [3H]estradiol from calf estrogen receptor
Rattus norvegicus [26] = species on record: Rattus norvegicus; assay: Partial remission of DMBA-induced hormone-dependent mammary carcinoma tumors in rats at 1 mg; type: functional; summary of the method: as §2
Rattus norvegicus [27] = species on record: Rattus norvegicus; assay: Percent change in DMBA-induced hormone-dependent mammary carcinoma tumor area at 4 mg after 28 days; type: functional; summary of the method: as §2
Rattus norvegicus [28] = species on record: Rattus norvegicus; assay: Percent unchanged tumor size of DMBA-induced hormone-dependent mammary carcinoma tumors in rats at 4 mg; type: functional
Rattus norvegicus [29] = species on record: Rattus norvegicus; assay: Progression of DMBA-induced hormone-dependent mammary carcinoma tumors in rats at 4 mg; type: functional
Rattus norvegicus [30] = species on record: Rattus norvegicus; assay: Progression of DMBA-induced hormone-dependent mammary carcinoma tumors in rats at 1 mg; type: functional
Mus musculus [31] = species on record: Mus musculus; assay: Vaginal cornification test in mice at 2.5 ug; predominant cellular component leucocytes (diestrus); type: functional, organism-based
Mus musculus [32] = species on record: Mus musculus; assay: Vaginal cornification test in mice at 5 ug; predominant cellular component leucocytes (diestrus); type: functional, organism-based; summary of the method: as §5
Rattus norvegicus [33] = species on record: Rattus norvegicus; assay: Initial tumor number of DMBA-induced hormone-dependent mammary carcinoma in rats at 4 mg; type: functional; summary of the method: as §2
[34] = target: T1, Estrogen receptor (Mus musculus); assay: Antiestrogenic activity in uterotrophic test in mice at 2.5 ug (experiment 1); type: functional; summary of the method: as §6
[35] = target: T1, Estrogen receptor (Mus musculus); assay: Estrogenic activity in uterotrophic test in mice at 0 ug (experiment 1); type: functional
Summary of the method: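 Uterine growth stimulation in immature female NMRI mice, 20 days old (14.5 ± 1.2 g), 10 per group. Test compound in 0.1 mL olive oil was given sc daily for 3 days. Uteri were excised 24 h after the final injection and weighed. Effect is reported as mean ± SD.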

T1 sequence (O08537 whole entry, looked up): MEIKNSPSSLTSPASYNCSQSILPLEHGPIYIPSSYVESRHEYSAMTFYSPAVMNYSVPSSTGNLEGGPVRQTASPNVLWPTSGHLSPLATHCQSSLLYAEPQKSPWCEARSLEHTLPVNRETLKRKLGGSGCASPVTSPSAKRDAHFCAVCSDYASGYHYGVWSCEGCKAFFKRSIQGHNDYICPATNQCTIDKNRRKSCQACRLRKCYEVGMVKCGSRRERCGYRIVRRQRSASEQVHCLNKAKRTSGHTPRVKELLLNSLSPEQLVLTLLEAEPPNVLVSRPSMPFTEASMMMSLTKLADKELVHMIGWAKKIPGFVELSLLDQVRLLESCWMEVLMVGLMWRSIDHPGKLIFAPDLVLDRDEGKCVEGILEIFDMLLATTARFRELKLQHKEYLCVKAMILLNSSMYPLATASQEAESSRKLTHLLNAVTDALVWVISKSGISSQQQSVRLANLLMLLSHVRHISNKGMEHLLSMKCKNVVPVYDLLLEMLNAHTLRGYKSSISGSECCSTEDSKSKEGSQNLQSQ
T1 sequence (P19785 whole entry, looked up): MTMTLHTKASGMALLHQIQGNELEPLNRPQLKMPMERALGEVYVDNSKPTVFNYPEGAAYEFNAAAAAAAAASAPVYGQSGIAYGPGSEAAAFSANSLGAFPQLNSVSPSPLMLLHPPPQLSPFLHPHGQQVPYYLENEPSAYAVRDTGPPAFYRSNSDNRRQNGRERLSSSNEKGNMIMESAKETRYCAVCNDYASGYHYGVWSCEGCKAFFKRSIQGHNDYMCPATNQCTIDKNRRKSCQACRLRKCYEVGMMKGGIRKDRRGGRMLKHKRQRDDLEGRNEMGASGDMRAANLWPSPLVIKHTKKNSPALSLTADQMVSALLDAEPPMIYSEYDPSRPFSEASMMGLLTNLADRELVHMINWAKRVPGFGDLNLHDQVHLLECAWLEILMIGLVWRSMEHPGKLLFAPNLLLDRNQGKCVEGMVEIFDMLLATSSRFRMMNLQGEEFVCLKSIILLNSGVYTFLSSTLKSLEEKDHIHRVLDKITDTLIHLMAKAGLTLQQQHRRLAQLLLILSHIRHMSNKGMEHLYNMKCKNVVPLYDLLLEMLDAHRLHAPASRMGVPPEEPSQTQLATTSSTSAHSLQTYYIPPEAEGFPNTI

CCCC(c1cccc(O)c1)C(CCC)c1cccc(O)c1 (centres undefined)
Change (Rattus norvegicus [1]): -1.1% | Tumors (Rattus norvegicus [2]): 10% | Tumors (Rattus norvegicus [3]): 8% | Tumors (Rattus norvegicus [4]): 9% | Tumors (Rattus norvegicus [5]): 54% | Tumors (Rattus norvegicus [6]): 0% | T/C (MCF7 [7]): 53% | T/C (MCF7 [8]): 66% and 68% | T/C (MCF7 [9]): 84% | T/C (MCF7 [10]): 78% | Cell number (MCF7 [11]): 34300 | Cell number (MCF7 [12]): 30700 | T/C (MCF7 [13]): 71% | Cell number (MCF7 [14]): 23300 | Cell number (MCF7 [15]): 6100 | Cell number (MCF7 [16]): 5600 | Cell number (MCF7 [17]): 4300 | Cell number (MCF7 [18]): 29700 | Activity (Mus musculus [19]): inactive | Effect [20]: 23.9 | Effect [21]: 28.4 | Change (Rattus norvegicus [22]): 3.6% | inhibition [23]: 26% | T/C (MCF7 [24]): 93% | Ka [25]: 9.1e+07 M⁻¹

CCC(c1cccc(O)c1)C(CC)c1cccc(O)c1 (stereo in doubt; 20)
Tumors (Rattus norvegicus [26]): 15% | Change (Rattus norvegicus [27]): -75% | Tumors (Rattus norvegicus [28]): 19% | Tumors (Rattus norvegicus [29]): 10% | Tumors (Rattus norvegicus [30]): 29% | T/C (MCF7 [7]): 27% | T/C (MCF7 [8]): 70% and 63% | T/C (MCF7 [9]): 84% | T/C (MCF7 [10]): 64% | Cell number (MCF7 [11]): 27900 | Cell number (MCF7 [12]): 32100 | T/C (MCF7 [13]): 73% | Cell number (MCF7 [14]): 11900 | Cell number (MCF7 [15]): 5100 | Cell number (MCF7 [17]): 4700 | Cell number (MCF7 [18]): 27700 | Activity (Mus musculus [19]): inactive | Activity (Mus musculus [31]): inactive | Activity (Mus musculus [32]): inactive | No. of tumors (Rattus norvegicus [33]): 37 | Effect [34]: 29.5 | Effect [35]: 10.7 | T/C (MCF7 [24]): 78% | Ka [25]: 2e+08 M⁻¹
